We go through 18 compounds from paper PMC3596460 (Nuclear medicine and biology, 2013).

Like-named read-outs stand apart in the source and are kept apart here.

The target in data set [1] is T1, human norepinephrine transporter (hNET) (Homo sapiens, UniProt P23975). The data set can be described thus: Competitive inhibition of [^3H]mazindol binding to C6-hNET cell membranes. A digest of the protocol:
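Rat C6 glioma cells stably expressing human NET were Dounce-homogenized, and membranes were pelleted at 100,000 × g and resuspended in 50 mM Tris, 120 mM NaCl, 5 mM KCl, pH 7.4. Each assay used 70–100 μg protein. Radioligand was [3H]mazindol, with desipramine defining nonspecific binding. Ten inhibitor concentrations were run in quadruplicate and normalized to % specific binding. A one-site competition fit gave IC50, converted to Ki by Cheng-Prusoff using the mean saturation KD.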

Data set [2] addresses T1, human norepinephrine transporter (hNET). The data set can be described thus: Saturation transport kinetics assays with intact C6-hNET cells. Type of data set: cell-based. The note with it: for Km / Vmax: intact C6-hNET cells, 5 min, 37 °C, mean ± SD, n = 4 or 5.
The conditions of data set [3]: earlier studies, reference not given; cited from earlier work.
The subject of data set [4] is norepinephrine transporter (NET). The note with it: isolated rat heart, cited from earlier work.
Data set [5] shares this test system. The data set can be described thus: NET transport kinetics / neuronal uptake in isolated perfused rat hearts. The note with it: isolated rat heart, ratio of Vmax and Km estimates.
For data set [6], the target named is T1, human norepinephrine transporter (hNET). Briefly: Saturation binding assays with [^3H]mazindol and C6-hNET membranes. The note with it: C6-hNET cell membranes, n = 4. A digest of the protocol:
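The membranes were C6-hNET cell membranes, 100,000 × g pellets in 50 mM Tris/120 mM NaCl/5 mM KCl, pH 7.4, from different batches. Protein was measured by Lowry with BSA standards. Eight [3H]mazindol concentrations (0.25–25 nM) were tested, with specific binding in triplicate at each. A one-site binding nonlinear fit gave KD (nM) and Bmax (fmol/mg protein).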

Setting [7] is: [^3H]mazindol, homogenized C6-hNET cell membranes, Cheng-Prusoff, mean ± SD, n = 4 or 5.

T1 sequence (P23975 whole entry): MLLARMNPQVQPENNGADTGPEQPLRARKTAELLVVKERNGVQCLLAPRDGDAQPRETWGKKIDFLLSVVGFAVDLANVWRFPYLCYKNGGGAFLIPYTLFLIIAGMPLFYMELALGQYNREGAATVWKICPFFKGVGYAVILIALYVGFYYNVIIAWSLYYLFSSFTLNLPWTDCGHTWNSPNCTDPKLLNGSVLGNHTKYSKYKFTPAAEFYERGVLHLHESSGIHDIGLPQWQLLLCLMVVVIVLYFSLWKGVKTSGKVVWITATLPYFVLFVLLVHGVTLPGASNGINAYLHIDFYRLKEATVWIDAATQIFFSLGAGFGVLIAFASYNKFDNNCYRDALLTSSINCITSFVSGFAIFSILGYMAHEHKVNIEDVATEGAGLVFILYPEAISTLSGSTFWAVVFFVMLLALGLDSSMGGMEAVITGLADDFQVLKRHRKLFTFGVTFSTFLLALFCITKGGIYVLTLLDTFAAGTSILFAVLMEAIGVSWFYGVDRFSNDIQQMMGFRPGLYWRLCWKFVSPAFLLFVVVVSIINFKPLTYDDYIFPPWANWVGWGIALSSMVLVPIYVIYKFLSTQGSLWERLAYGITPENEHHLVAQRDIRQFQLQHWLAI

The term Ki denotes the dissociation constant of the complex between target and ligand, obtained from inhibition or displacement. Higher therefore signals lower affinity. The term Km denotes the substrate concentration at which the rate is half of its maximum. Compound `N=C(N)NCC(O)c1cccc(O)c1` (single isomer, unassigned; (-)) [GMO, (−)-N-[^11C]guanyl-meta-octopamine] came in with a Ki in data set [1] (setting [7]) of 20.3 ± 2.5 µM. The Km in data set [2] is 4.43 ± 0.31 µM.
For the compound `N=[11C](N)NCC(O)c1cccc(O)c1` (single isomer, unassigned; (-)) [GMO, (−)-N-[^11C]guanyl-meta-octopamine], in data set [2] (C6-hNET cells, comparator MHPG), the “Km increase relative to MHPG” value is recorded as 6 fold, the “Vmax decrease relative to MHPG” value came to 30% and the “Vmax/Km ratio slower than for MHPG” value is reported as ~ 9 times slower. Also, in data set [2], the Vmax was determined as 5.57 ± 0.30 pmol/min/mg protein.
Compound `N=C(N)NCCc1ccc(F)c(O)c1` [4F-MHPG, [^11C]4-fluoro-meta-hydroxyphenethylguanidine] returned a Ki in data set [1] (setting [7]) of 5.6 ± 0.5 µM. In data set [2] (C6-hNET cells, comparator MHPG), the “Km increase relative to MHPG” value was 5 fold. In data set [2], the Km was found to be 2.57 ± 0.35 µM and the Vmax is given as 7.46 ± 0.64 pmol/min/mg protein.
Turning to `N=C(N)NCCc1cc(O)ccc1F` [6F-MHPG, [^11C]6-fluoro-meta-hydroxyphenethylguanidine], the Ki in data set [1] (setting [7]) was 17.7 ± 0.5 µM. Besides, the Michaelis-Menten constant (Km) in data set [2] was 2.86 ± 0.43 µM.
As to `N=[11C](N)NCCc1cc(O)ccc1F` [6F-MHPG, [^11C]6-fluoro-meta-hydroxyphenethylguanidine], in data set [2] (C6-hNET cells, comparator MHPG), the “Km increase relative to MHPG” value is ~ 5 fold, the “Vmax decrease relative to MHPG” value is reported as ~ 50% and the “Vmax/Km as percentage of the value for MHPG” value is reported as ~ 12%. The Vmax in data set [2] is recorded as 4.06 ± 0.66 pmol/min/mg protein.
In general, log P refers to a log measure of how a compound divides between an organic and an aqueous phase. On to `CNC[C@H](O)c1ccc(O)c(O)c1` [EPI, [^11C]-(−)-epinephrine], for which, in data set [3], the “log P” value is −1.30. In data set [1], this compound came in with a Ki of 68.4 ± 7.6 µM. Further, the “Km increase relative to NE” value in data set [2] (C6-hNET cells, comparator NE) is given as 11 fold.
`NC(N)=NCc1cccc(Br)c1` [MBBG, [^76Br]-meta-bromobenzylguanidine]: the Km in data set [4] (ref Raffel et al. [16]) is 0.11 ± 0.03 µM.
Consider `NC(N)=NCc1cccc([76Br])c1` [MBBG, [^76Br]-meta-bromobenzylguanidine], for which, in data set [4] (ref Raffel et al. [16]), the Vmax is listed as 0.33 ± 0.10 nmol/min/g wet. Moreover, in data set [5] (ref Raffel et al. [16]), the Vmax/Km ratio is 3.0 ± 1.2 ml/min/g wet.
Consider `N=C(N)NCCc1cccc(O)c1` [MHPG, [^11C]meta-hydroxyphenethylguanidine], for which the Ki in data set [1] (setting [7]) came out at 4.9 ± 0.5 µM. The Km in data set [2] is 0.73 ± 0.2 µM.
Turning to `N=[11C](N)NCCc1cccc(O)c1` [MHPG, [^11C]meta-hydroxyphenethylguanidine], the “Vmax relative to PHPG” value in data set [2] (C6-hNET cells, comparator PHPG) amounted to 2.4 times higher. The Vmax in data set [2] was determined as 7.83 ± 1.73 pmol/min/mg protein.
`N=C(N)NCc1cccc(I)c1` [MIBG, [^131I]metaiodobenzylguanidine]: the Km in data set [4] (ref DeGrado et al. [15]) is 0.052 µM.
As to `N=C(N)NCc1cccc([131I])c1` [MIBG, [^131I]metaiodobenzylguanidine], the Vmax in data set [4] (ref DeGrado et al. [15]) is reported as 0.23 nmol/min/g wet. The Vmax/Km ratio in data set [5] (ref DeGrado et al. [15]) is given as 4.4 ml/min/g wet.
On to `NC[C@H](O)c1ccc(O)c(O)c1` [NE, [^3H]-(−)-norepinephrine], for which, in data set [4] (ref Iversen [14]), the Michaelis-Menten constant (Km) was 0.27 µM and the Vmax is given as 1.18 ± 0.12 nmol/min/g wet.
On to `N=C(N)NCCc1ccc(O)cc1` [PHPG, [^11C]para-hydroxyphenethylguanidine], for which the Ki in data set [1] (setting [7]) worked out at 1.9 ± 0.2 µM. For the same compound, the Km in data set [2] is 0.52 ± 0.06 µM.
Take `N=[11C](N)NCCc1ccc(O)cc1` [PHPG, [^11C]para-hydroxyphenethylguanidine]: in data set [2], the Vmax was determined as 3.31 ± 0.40 pmol/min/mg protein.
Broadly, the Kd is the equilibrium constant for the complex coming apart. Higher therefore signals a looser complex. Regarding `OC1(c2ccc(Cl)cc2)c2ccccc2C2=NCCN21` (stereo not drawn) [[^3H]mazindol, [4′-^3H]Mazindol], in data set [6], the Bmax was 457 ± 31 fmol/mg protein and the dissociation constant (Kd) was found to be 0.0012 µM.
Turning to [^3H]dopamine [DA], in data set [4] (ref Hellmann et al. [11]), the Km is 0.69 µM and the Vmax is 1.45 nmol/min/g wet. The Vmax/Km ratio in data set [5] (ref Hellmann et al. [11]) is recorded as 2.10 ml/min/g wet. In data set [2], the Michaelis-Menten constant (Km) came to 0.24 ± 0.04 µM and the Vmax came to 2.91 ± 0.47 pmol/min/mg protein.
As to [^11C]-(−)-meta- hydroxyephedrine, the “log P” value in data set [3] was 0.3. In data set [1] (setting [7]), the Ki was 43.2 ± 1.8 µM. In addition, in data set [2], the Km worked out at 0.48 ± 0.08 µM and the Vmax is given as 5.43 ± 0.71 pmol/min/mg protein.
